Assay results: ChEMBL document CHEMBL2331495, “Novel pyrazole derivatives as neutral CB₁ antagonists with significant activity towards food intake” (Eur J Med Chem, 2013)
The source made the active and inactive calls. The rule behind the calls is not given here.

What was measured:
Mus musculus [1] = experiment: Reduction of food intake in fasted C57Bl6/J mouse at 10 to 20 mg/kg, ip administered 15 mins prior to food presentation measured for 2 hrs; type: functional, organism-based
How it was run: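 C57Bl6/J mice (20-25 g), housed singly on a reverse light-dark cycle and fasted 18 h. Dosed ip at 10 and 20 mg/kg in saline with Tween 80 and ethanol (each 2.5 wt%). Weighed food presented 15 min later; intake followed over 3 h. Mean ± SEM; two-way ANOVA with Bonferroni post hoc versus vehicle.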

[2] = molecular target: Cannabinoid receptor 1 (Mus musculus) (UniProt P47746); experiment: Neutral antagonist activity at CB1 receptor in mouse N1E-115 cells assessed as inhibition of WIN 55,212-2-induced ERK1/2 phosphorylation at 125 to 500 nM treated 5 mins prior to WIN 55,212-2 challenge by Western blot analysis; type: cell-based
Cannabinoid receptor 1 (Mus musculus), sequence (P47746 whole entry): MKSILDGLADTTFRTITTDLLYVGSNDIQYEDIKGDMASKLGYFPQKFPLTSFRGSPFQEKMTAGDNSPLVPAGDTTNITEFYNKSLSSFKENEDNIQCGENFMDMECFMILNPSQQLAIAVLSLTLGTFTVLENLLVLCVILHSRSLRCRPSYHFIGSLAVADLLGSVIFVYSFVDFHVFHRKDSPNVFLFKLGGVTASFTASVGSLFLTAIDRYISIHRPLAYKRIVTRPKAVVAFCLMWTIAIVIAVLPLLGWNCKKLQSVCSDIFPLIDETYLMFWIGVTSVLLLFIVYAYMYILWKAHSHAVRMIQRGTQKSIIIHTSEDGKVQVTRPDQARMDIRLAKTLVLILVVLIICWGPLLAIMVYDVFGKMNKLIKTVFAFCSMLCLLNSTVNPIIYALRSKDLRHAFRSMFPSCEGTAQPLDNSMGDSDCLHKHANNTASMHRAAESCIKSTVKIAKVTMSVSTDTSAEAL
How it was run: (§1)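 N1E-115 cells were pretreated for 5 min with compound (0.1-1.0 μM; dissolved in D-PBS with 1% DMSO), then exposed for 10 min to WIN55,212-2 (25 nM). Lysates (40 µg total protein) were western blotted for P-ERK 1/2 and expressed as percentage of vehicle. Five independent experiments; one-way ANOVA.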

Cannabinoid receptor 1 = Cannabinoid receptor 1 (Mus musculus, UniProt P47746); experiment: Displacement of [3H]CP55940 from CB1 receptor in CD1 mouse brain membrane without cerebellum by liquid scintillation counting analysis; type: cell membranes
Cannabinoid receptor 1, sequence (P47746 whole entry): as above

[3] = molecular target: Cannabinoid receptor 1 (Mus musculus) (UniProt P47746); experiment: Agonist activity at CB1 receptor in mouse N1E-115 cells assessed as increase in ERK1/2 phosphorylation after 10 mins by Western blot analysis; type: cell-based
How it was run: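 N1E-115 cells were grown in high-glucose DMEM with 10% FBS at 37 °C, 5% CO2. They were exposed for 10 min to compounds in D-PBS with 1% DMSO, then lysed at 4 °C. P-ERK 1/2 was measured by western blot at 40 µg total protein and expressed as percentage of vehicle. Five independent experiments; one-way ANOVA.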

Mus musculus [4] = species on record: Mus musculus; experiment: Selectivity ratio of Ki for CB1 receptor in CD1 mouse brain membrane without cerebellum to Ki for CB2 receptor in CD1 mouse spleen membrane; type: cell membranes
[5] = molecular target: Cannabinoid receptor 1 (Mus musculus) (UniProt P47746); experiment: Neutral antagonist activity at CB1 receptor in albino CD1 mouse vas deferens assessed as rightward shift in WIN 55,212-2 concentration response curve for electrically evoked contractions at 0.1 to 10 uM treated 20 mins before first addition of WIN 55,212-2
How it was run: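 Vas deferens from male albino CD1 mice, electrically stimulated as for twitch studies, in Krebs-Henseleit at 37 °C. Compound at a fixed concentration (0.1, 1 or 10 μM; DMSO ≤0.1%) was added 20 min before cumulative WIN 55,212-2. Inhibition of twitches was expressed as percentage of the pre-WIN amplitude; mean ± SEM.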

Cannabinoid receptor 2 = Cannabinoid receptor 2 (Mus musculus, UniProt P47936); experiment: Displacement of [3H]CP55940 from CB2 receptor in CD1 mouse spleen membrane by liquid scintillation counting analysis; type: cell membranes
Cannabinoid receptor 2, sequence (P47936 whole entry): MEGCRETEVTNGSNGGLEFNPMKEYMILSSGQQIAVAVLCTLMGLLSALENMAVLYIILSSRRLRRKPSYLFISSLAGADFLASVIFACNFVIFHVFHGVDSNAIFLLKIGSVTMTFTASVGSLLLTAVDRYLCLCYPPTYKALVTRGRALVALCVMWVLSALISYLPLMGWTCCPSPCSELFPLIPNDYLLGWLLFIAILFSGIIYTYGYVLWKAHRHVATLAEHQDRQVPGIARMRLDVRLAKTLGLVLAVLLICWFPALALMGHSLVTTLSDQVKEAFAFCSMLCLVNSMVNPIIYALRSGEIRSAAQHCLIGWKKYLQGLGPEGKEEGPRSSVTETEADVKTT

[6] = molecular target: Cannabinoid receptor 1 (Mus musculus) (UniProt P47746); experiment: Intrinsic activity at CB1 receptor in albino CD1 mouse vas deferens assessed as increase in amplitude of electrically evoked contractions at 0.1 to 100 uM
How it was run: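 Vas deferens from male albino CD1 mice (30-40 g) was held at 0.5 g tension in Krebs-Henseleit at 37 °C, gassed with 95% O2/5% CO2. Twitches were evoked by 0.5-s trains of three 0.5-ms pulses at 110% maximal voltage, 0.1 Hz. Compounds (DMSO ≤0.1%) were added once responses were reproducible. Contraction amplitude was compared with control; mean ± SEM, n=5; ANOVA with Bonferroni test.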

Mus musculus [7] = experiment: Reduction of food intake in fasted C57Bl6/J mouse at 10 to 20 mg/kg, ip administered 15 mins prior to food presentation measured after 1 to 3 hrs; type: functional, organism-based
How it was run: (§2)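 Male-unspecified C57Bl6/J mice (20-25 g) were housed singly on a reverse light-dark cycle and fasted 18 h. Compounds in saline with 2.5% Tween 80 and 2.5% ethanol, or vehicle, were given ip; food was presented 15 min later. Intake was recorded over 3 h. Mean ± SEM; two-way ANOVA with Bonferroni test.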

[8] = molecular target: Cannabinoid receptor 1 (Homo sapiens) (UniProt P21554); experiment: Intrinsic activity at human recombinant CB1 receptor transfected in CHO cells assessed as effect on [35S]GTPgammaS binding up to 0.1 uM after 1 hr by liquid scintillation spectrometry; type: functional, cell-based
Cannabinoid receptor 1 (Homo sapiens), sequence (P21554 whole entry): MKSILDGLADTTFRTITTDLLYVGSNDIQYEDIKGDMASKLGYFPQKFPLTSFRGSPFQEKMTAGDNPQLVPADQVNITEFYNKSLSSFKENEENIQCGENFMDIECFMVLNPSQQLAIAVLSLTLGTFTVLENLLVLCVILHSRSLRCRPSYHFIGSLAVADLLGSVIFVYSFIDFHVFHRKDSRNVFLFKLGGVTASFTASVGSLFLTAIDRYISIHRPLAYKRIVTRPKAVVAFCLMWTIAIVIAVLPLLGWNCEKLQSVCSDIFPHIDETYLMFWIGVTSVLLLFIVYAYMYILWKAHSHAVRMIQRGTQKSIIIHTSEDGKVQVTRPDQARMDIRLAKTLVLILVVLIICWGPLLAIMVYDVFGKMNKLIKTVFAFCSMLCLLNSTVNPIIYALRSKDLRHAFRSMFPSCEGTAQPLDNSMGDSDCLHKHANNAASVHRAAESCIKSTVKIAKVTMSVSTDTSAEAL
How it was run: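 […] used CHO cells expressing human recombinant CB1, incubated with [³⁵S]GTPγS and a range of compound concentrations alone for 1 h at 37 °C. The reaction was stopped with ice-cold Tris/BSA, filtered on glass-fibre filters and read by liquid scintillation spectrometry. Data are percentage stimulation over basal, mean ± SEM of five experiments.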

[9] = molecular target: Cannabinoid receptor 1 (Mus musculus) (UniProt P47746); settings: N1E-115, 1 uM
Mus musculus [10] = experiment: Increase in food intake in fasted C57Bl6/J mouse at 3 to 10 mg/kg, ip administered 15 mins prior to food presentation measured after 3 hrs; type: functional, organism-based
Mus musculus [11] = experiment: Toxicity in C57Bl6/J mouse assessed as mortality at 20 mg/kg, ip; type: organism-based; parameters: dose 20 mg/kg, route intraperitoneal; settings: in vivo
How it was run: (§3)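 Fasted C57Bl6/J mice from the food-intake test were given 20 mg/kg ip in saline with Tween 80 and ethanol (each 2.5 wt%).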

Mus musculus [12] = experiment: Toxicity in C57Bl6/J mouse assessed as locomotion blockage at 20 mg/kg, ip; type: organism-based; parameters: dose 20 mg/kg, route intraperitoneal; settings: in vivo; how it was run: as §3
Mus musculus [13] = experiment: Reduction of food intake in fasted C57Bl6/J mouse at 3 to 10 mg/kg, ip administered 15 mins prior to food presentation measured after 1 hr; type: functional, organism-based; how it was run: as §2
Mus musculus [14] = experiment: Reduction of food intake in fasted C57Bl6/J mouse at 10 to 20 mg/kg, ip administered 15 mins prior to food presentation measured after 2 to 3 hrs; type: functional, organism-based; how it was run: as §2
Mus musculus [15] = experiment: Toxicity in C57Bl6/J mouse assessed as observable adverse events at 20 mg/kg, ip; type: organism-based; parameters: dose 20 mg/kg, route intraperitoneal; settings: in vivo
[16] = molecular target: Cannabinoid receptor 1 (Mus musculus) (UniProt P47746); experiment: Neutral antagonist activity at CB1 receptor in mouse N1E-115 cells assessed as inhibition of WIN 55,212-2-induced ERK1/2 phosphorylation at 1 uM treated 5 mins prior to WIN 55,212-2 challenge by Western blot analysis; type: cell-based; how it was run: as §1

SMILES | Activity (Mus musculus [1]) | inhibition [2] | Ki (Cannabinoid receptor 1) [nM] | Activity [3] | Ratio Ki (Mus musculus [4]) | Activity [5] | Ki (Cannabinoid receptor 2) [nM] | Intrinsic activity [6] | Activity (Mus musculus [7]) | Intrinsic activity [8] | inhibition [9] | Activity (Mus musculus [10]) | Activity (Mus musculus [11]) | Activity (Mus musculus [12]) | Activity (Mus musculus [13]) | Activity (Mus musculus [14]) | Activity (Mus musculus [15]) | inhibition [16]
Cc1c(/C=C/C2CCCCC2)nn(-c2ccc(Cl)cc2Cl)c1-c1ccc(Cl)cc1 | Active | Active | 11.2 | inactive | 0.003 | Active | 3800 | inactive | – | – | – | – | – | – | – | – | – | –
Cc1c(C(=O)CC2CCCCC2)nn(-c2ccc(Cl)cc2Cl)c1-c1ccc(Cl)cc1 | – | Active | 46.1 | inactive | 0.021 | Active | 2230 | – | Active | inactive | – | – | – | – | – | – | – | –
Cc1c(C(=O)NN2CCCCC2)nn(-c2ccc(Cl)cc2Cl)c1-c1ccc(Cl)cc1 [RIMONABANT] | – | – | – | inactive | – | – | – | – | – | – | Active | Active | Toxic | Toxic | Active | – | – | –
Cc1c(/C(F)=C/C2CCCCC2)nn(-c2ccc(Cl)cc2Cl)c1-c1ccc(Cl)cc1 | – | Active | 25.8 | inactive | 0.013 | Active | 1950 | inactive | – | inactive | – | – | – | – | – | Active | Non-toxic | –
Cc1c(/C(F)=C\C2CCCCC2)nn(-c2ccc(Cl)cc2Cl)c1-c1ccc(Cl)cc1 | – | – | 412 | – | 0.103 | Active | 4000 | inactive | – | – | – | – | – | – | – | – | – | –
Cc1c(C(NN2CCCCC2)C(F)(F)F)nn(-c2ccc(Cl)cc2Cl)c1-c1ccc(Cl)cc1 (racemic) | – | – | 287 | inactive | < 0.057 | Active | > 5000 | inactive | – | – | – | – | – | – | – | – | – | Active
Cc1c(C(O)CC2CCCCC2)nn(-c2ccc(Cl)cc2Cl)c1-c1ccc(Cl)cc1 (racemic) | – | – | – | inactive | – | Active | 4200 | inactive | Active | inactive | – | – | – | – | – | – | – | Active
